Experimental data published in ChEMBL document CHEMBL5625166, “Disulfide-incorporated lipid prodrugs of cidofovir: Synthesis, antiviral activity, and release mechanism” (Eur J Med Chem, 2023).

Key:
Vaccinia virus [1] = assay: Antiviral activity against VACV infected in Vero cells assessed as reduction in cytopathic effect incubated for 96 hrs by neutral red based spectrophotometric analysis; format: functional, organism-based; conditions: Orthopoxvirus vaccinia
[2] = Cytotoxicity against African green monkey Vero cells incubated for 72 hrs by neutral red based spectrophotometric analysis; format: toxicity, cell-based; conditions: chlorocebus sabaeus
Outline: (§1)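 Cells seeded at 3 × 10^4 cells/well and grown 24 h at 37 °C, 5% CO2. Two-fold compound dilutions starting at 200.0 μM applied for 72 h. Neutral red (40 μg/mL) added for 4 h, cells washed and destained in ethanol/acetic acid. OD read at 540 nm against cell-free blanks. CC50 from triplicates.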

[3] = Therapeutic index, ratio of CC50 for African green monkey Vero cells to IC50 for VAVC infected in african green monkey Vero cells; format: toxicity; conditions: read-out: Ratio CC50/IC50
Vaccinia virus [4] = assay: Antiviral activity against VACV infected in A549 cells assessed as reduction in cytopathic effect incubated for 96 hrs by neutral red based spectrophotometric analysis; format: functional, organism-based; conditions: Orthopoxvirus vaccinia, A549, 96 h
A549 = assay: Cytotoxicity against human A549 cells incubated for 72 hrs by neutral red based spectrophotometric analysis; format: toxicity, cell-based; conditions: a549, 72 h; outline: as §1
[5] = Therapeutic index, ratio of CC50 for human A549 cells to IC50 for VAVC infected in human A549 cells; format: toxicity, cell-based; conditions: read-out: Ratio CC50/IC50
Human adenovirus 5 [6] = assay: Antiviral activity against AdV5 infected in A549 cells assessed as reduction in cytopathic effect incubated for 72 hrs by neutral red based spectrophotometric analysis; format: functional, organism-based; conditions: Human mastadenovirus C, A549, 72 h
[7] = Therapeutic index, ratio of CC50 for human A549 cells to IC50 for AdV5 infected in human A549 cells; format: toxicity, cell-based; conditions: read-out: Ratio CC50/IC50
Lipid bilayer = assay: Induction of micelles formation in PBS at pH 7.4 by TEM analysis; format: physicochemical; conditions: buffer
Outline: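 Conjugates at 50.0 μM in pH 7.4 phosphate buffer, imaged by transmission electron microscopy for micelle formation.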

[8] = Stability of the compound in phosphate buffer at pH 7.4 assessed as compound remaining measured upto 400 mins in presence of GSH by HPLC method; format: physicochemical; conditions: for remaining at 6.667 h: phosphate buffer with GSH, pH 7.4, read-out: Stability; for Stability: buffer, pH 7.4, 6.667 h
[9] = Stability in SGF assessed as remaining compound after 120 mins; format: ADME; conditions: read-out: Stability
Outline: (§2)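 Incubated in simulated gastric fluid at 37 °C, remaining compound measured at 120 min.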

[10] = Stability of the compound in SIF assessed as remaining compound after 360 mins; format: ADME; conditions: read-out: Stability
Outline: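 Incubated in simulated intestinal fluid at 37 °C, remaining compound measured at 360 min.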

[11] = Stability in human plasma assessed as half life; format: ADME, cell-free
Outline: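 Incubated in pooled human plasma at 37 °C, half-life determined.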

Human adenovirus 5 [12] = assay: Potency index, ratio of BCV IC50 to test compound IC50 for antiviral activity against AdV5 infected in A549 cells assessed as reduction in cytopathic effect incubated for 72 hrs by neutral red based spectrophotometric analysis; format: functional
[13] = Stability of the compound in SGF after 120 mins; format: ADME; conditions: simulated gi fluid, 2 h; outline: as §2
[14] = Stability of the compound in PBS at pH 7.4 assessed as micelles formation after 4 hrs in presence of GSH by TEM analysis; format: physicochemical; conditions: buffer, pH 7.4, 4 h
Outline: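 Micelles in pH 7.4 phosphate buffer re-imaged by TEM after 4 h incubation with GSH.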

[15] = Stability of the compound in phosphate buffer at pH 7.4 assessed as compound remaining measured after 360 mins in presence of GSH by HPLC method; format: physicochemical; conditions: phosphate buffer with GSH, read-out: Stability
Outline: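 Conjugate incubated with 20 mM GSH in pH 7.4 phosphate buffer at 37 °C. Percent remaining monitored by HPLC over time, up to 360 min.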

Row | SMILES | IC50 (Vaccinia virus [1]) | CC50 [2] | selectivity ratio [3] | IC50 (Vaccinia virus [4]) | CC50 (A549) | selectivity ratio [5] | IC50 (Human adenovirus 5 [6]) | selectivity ratio [7] | Activity (Lipid bilayer) | remaining at 6.667 h [8] | remaining at 2 h [9] | remaining at 6 h [10] | t1/2 [11] | Ratio IC50 (Human adenovirus 5 [12]) | Stability [13] | Stability [14] | Stability [8] | remaining at 6 h [15]
1 | CCCCCCCCCCCCSSCCCOP(=O)(O)CO[C@H](CO)Cn1ccc(N)nc1=O | 6.54 µM | 33.3 µM | 5.09 | 2.02 µM | 47.6 µM | 23.5 | 1.26 µM | 37.7 | – | – | – | – | – | – | – | – | – | –
2 | CCCCCCCCCCCCCCCCSSCCCOP(=O)(O)CO[C@H](CO)Cn1ccc(N)nc1=O | 0.274 µM | 12.7 µM | 46.3 | 0.401 µM | 46.7 µM | 116 | 0.3 µM | 156 | – | – | – | – | – | – | – | – | – | –
3 | CCCCCCCCCCCCSSCCCCOP(=O)(O)CO[C@H](CO)Cn1ccc(N)nc1=O | 0.861 µM | 35 µM | 40.6 | 1.05 µM | 80.6 µM | 76.8 | 0.255 µM | 317 | – | – | – | – | – | – | – | – | – | –
4 | CCCCCCCCSSCCCCCCOP(=O)(O)CO[C@H](CO)Cn1ccc(N)nc1=O | 49.3 µM | > 200 µM | > 4.05 | > 50 µM | > 200 µM | > 4 | – | – | – | – | – | – | – | – | – | – | – | –
5 | CCCCCCCCCCCCCCCCSSCCOP(=O)(O)CO[C@H](CO)Cn1ccc(N)nc1=O.N | 0.068 µM | 2.58 µM | 37.7 | 0.09 µM | 8.69 µM | 96.1 | 0.157 µM | 55.2 | Active | 81% | 68% | > 90% | 3.237 h | – | – | – | – | –
6 | CCCCCCCCCCCCCCCCSSCCCCOP(=O)(O)CO[C@H](CO)Cn1ccc(N)nc1=O.N | 0.304 µM | 12.5 µM | 41 | 1.65 µM | 31 µM | 18.8 | 0.134 µM | 232 | Active | – | – | > 90% | 4.375 h | 2 | Stable | – | – | –
7 | CCCCCCCCCCCCCCCCCCSSCCOP(=O)(O)CO[C@H](CO)Cn1ccc(N)nc1=O.N | 0.141 µM | 4.9 µM | 34.8 | 0.104 µM | 14.1 µM | 136 | 0.193 µM | 73.1 | Active | 93% | – | – | – | – | – | Stable | – | –
8 | CCCCCCCCCCSSCCOP(=O)(O)CO[C@H](CO)Cn1ccc(N)nc1=O | 2.49 µM | 81.3 µM | 32.7 | 6.27 µM | 65.2 µM | 10.4 | 12.5 µM | 5.2 | – | – | – | – | – | – | – | – | – | –
9 | CCCCCCCCCCSSCCCCOP(=O)(O)CO[C@H](CO)Cn1ccc(N)nc1=O | 40.6 µM | 95.8 µM | 2.36 | 45.7 µM | 162 µM | 3.55 | – | – | – | – | – | – | – | – | – | – | – | –
10 | CCCCCCCCCCCCCCSSCCCCCCOP(=O)(O)CO[C@H](CO)Cn1ccc(N)nc1=O.N | 0.549 µM | 8.56 µM | 15.6 | 0.593 µM | 80.8 µM | 136 | 0.274 µM | 295 | Active | – | – | – | – | – | – | – | Stable | –
11 | CCCCCCCCCCSSCCCCCCOP(=O)(O)CO[C@H](CO)Cn1ccc(N)nc1=O | 6.27 µM | 115 µM | 18.4 | 4.29 µM | 194 µM | 45.2 | 2.31 µM | 83.9 | – | – | – | – | – | – | – | – | – | –
12 | CCCCCCCCCCCCSSCCCCCCOP(=O)(O)CO[C@H](CO)Cn1ccc(N)nc1=O.N | 0.854 µM | 15.2 µM | 17.8 | 0.838 µM | 134 µM | 160 | 0.185 µM | 725 | – | – | – | > 90% | 4.45 h | – | Stable | – | – | –
13 | CCCCCCCCCCCCCCSSCCCCOP(=O)(O)CO[C@H](CO)Cn1ccc(N)nc1=O.N | 0.517 µM | 18.1 µM | 35 | 0.599 µM | 44.3 µM | 74 | 0.384 µM | 115 | – | – | – | – | – | – | – | – | Stable | –
14 | CCCCCCCCCCCCSSCCOP(=O)(O)CO[C@H](CO)Cn1ccc(N)nc1=O | 0.365 µM | 14.3 µM | 39.2 | 0.217 µM | 47 µM | 216 | 0.795 µM | 59.1 | – | – | – | – | – | – | – | – | – | –
15 | CCCCCCCCCCCCCCSSCCCOP(=O)(O)CO[C@H](CO)Cn1ccc(N)nc1=O.N | 0.283 µM | 13.9 µM | 49.3 | 0.223 µM | 50.7 µM | 227 | 0.548 µM | 92.6 | – | – | – | – | – | – | – | – | Stable | –
16 | CCCCCCCCCCCCCCSSCCOP(=O)(O)CO[C@H](CO)Cn1ccc(N)nc1=O.N | 0.096 µM | 6.53 µM | 68 | 0.079 µM | 14.7 µM | 186 | 0.157 µM | 93.7 | Active | – | 77% | > 90% | 2.144 h | – | – | – | – | 13%
17 | CCCCCCCCCCCCCCCCCCSSCCCOP(=O)(O)CO[C@H](CO)Cn1ccc(N)nc1=O | 0.436 µM | 9.87 µM | 22.7 | 0.724 µM | 32.3 µM | 44.6 | 1.86 µM | 17.3 | – | – | – | – | – | – | – | – | – | –
18 | CCCCCCCCCCSSCCCOP(=O)(O)CO[C@H](CO)Cn1ccc(N)nc1=O | 31.5 µM | 182 µM | 5.77 | 22 µM | 130 µM | 5.91 | – | – | – | – | – | – | – | – | – | – | – | –
19 | CCCCCCCCCCCCCCCCOCCCOP(=O)(O)CO[C@H](CO)Cn1ccc(N)nc1=O [BRINCIDOFOVIR] | 0.196 µM | 13.9 µM | 70.7 | 0.3 µM | 20.1 µM | 67 | 0.245 µM | 81.8 | – | – | 43% | > 90% | > 24 h | – | – | – | – | –
